Results as given in ChEMBL document CHEMBL2385053, “Novel isoquinoline derivatives as antimicrobial agents” (2013).

What was measured:
[1] = test system: Aspergillus parasiticus; experiment: Fungicidal activity against Aspergillus parasiticus CECT 2681 at 0.2 mg/disk after 72 hrs by paper disk-agar diffusion method; format: functional
Outline: (§1)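 Fungi were grown on potato dextrose agar (PDA) for 7 days at 28 °C. Conidia were suspended to ~10⁶/mL in 0.05% Tween 80 in sterile water, and 1 mL was mixed into 15 mL PDA. Four 0.5 cm paper disks (0.2 mg/disk) were placed on the set agar. Controls were vehicle-only disks and benomyl at species-dependent doses. The inhibition zone was read in mm at 72 h as the mean ± SE of three independent experiments.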

[2] = test system: Staphylococcus aureus; experiment: Bactericidal activity against Staphylococcus aureus CECT 86 at 0.2 mg/disk after 24 hrs by paper disk-agar diffusion method; format: functional
Outline: (§2)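 Each bacterial strain was taken from a 24-h culture on solid medium, reactivated in Nutrient Broth, and grown a further 24 h at 28 or 37 °C depending on the strain. 1 mL of suspension was mixed with 15 mL Plate Count Agar. Four 0.5 cm paper disks (0.2 mg/disk) were placed on the set agar. Controls were vehicle-only disks and tetracycline. Plates were incubated 24 h, dark, 28 or 37 °C. The inhibition zone was read in mm as the mean ± SE of three independent experiments.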

[3] = test system: Escherichia coli; experiment: Bactericidal activity against Escherichia coli CECT 100 at 0.2 mg/disk after 24 hrs by paper disk-agar diffusion method relative to control; format: functional
[4] = test system: Escherichia coli; experiment: Bactericidal activity against Escherichia coli CECT 405 at 0.2 mg/disk after 24 hrs by paper disk-agar diffusion method; format: functional; outline: as §2
[5] = test system: Bacillus cereus; experiment: Bactericidal activity against Bacillus cereus CECT 148 at 0.2 mg/disk after 24 hrs by paper disk-agar diffusion method; format: functional; outline: as §2
[6] = test system: Enterococcus faecalis; experiment: Bactericidal activity against Enterococcus faecalis CECT 481 at 0.2 mg/disk after 24 hrs by paper disk-agar diffusion method; format: functional; outline: as §2
[7] = test system: Phytophthora citrophthora; experiment: Fungicidal activity against Phytophthora citrophthora CECT 2353 at 0.2 mg/disk after 72 hrs by paper disk-agar diffusion method; format: functional; outline: as §1
[8] = test system: Escherichia coli; experiment: Bactericidal activity against Escherichia coli CECT 100 at 0.2 mg/disk after 24 hrs by paper disk-agar diffusion method; format: functional; outline: as §2
[9] = test system: Trichoderma viride; experiment: Fungicidal activity against Trichoderma viride CECT 2423 at 0.2 mg/disk after 72 hrs by paper disk-agar diffusion method; format: functional; outline: as §1
[10] = test system: Pectobacterium carotovorum; experiment: Bactericidal activity against Erwinia carotovora CECT 225 at 0.2 mg/disk after 24 hrs by paper disk-agar diffusion method; format: functional; outline: as §2
[11] = test system: Fusarium culmorum; experiment: Fungicidal activity against Fusarium culmorum CCM 172 at 0.2 mg/disk after 72 hrs by paper disk-agar diffusion method; format: functional; outline: as §1
[12] = test system: Salmonella typhi; experiment: Bactericidal activity against Salmonella typhi CECT 409 at 0.2 mg/disk after 24 hrs by paper disk-agar diffusion method; format: functional, Salmonella enterica subsp. enterica serovar Typhi
Outline: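 Paper disk-agar diffusion, run in triplicate. 24-h culture reactivated in nutrient broth and grown a further 24 h at 28 or 37 °C by species. 1 mL suspension mixed into 15 mL plate count agar. Four 0.5 cm disks placed per plate, incubated 24 h in the dark. Inhibition zone (mm) reported as mean ± SE of three independent experiments; vehicle disks as negative control.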

[13] = test system: Bacillus cereus; experiment: Bactericidal activity against Bacillus cereus CECT 148 at 0.2 mg/disk after 24 hrs by paper disk-agar diffusion method relative to control; format: functional
[14] = test system: Geotrichum candidum; experiment: Fungicidal activity against Geotrichum candidum CCM 245 at 0.2 mg/disk after 72 hrs by paper disk-agar diffusion method; format: functional; outline: as §1
[15] = test system: Escherichia coli; experiment: Bactericidal activity against Escherichia coli CECT 405 at 0.2 mg/disk after 24 hrs by paper disk-agar diffusion method relative to control; format: functional
[16] = test system: Staphylococcus aureus; experiment: Bactericidal activity against Staphylococcus aureus CECT 86 at 0.2 mg/disk after 24 hrs by paper disk-agar diffusion method relative to control; format: functional
[17] = test system: Trichoderma viride; experiment: Fungicidal activity against Trichoderma viride CECT 2423 at 1 ug/disk after 72 hrs by paper disk-agar diffusion method; format: functional; details: CECT 2423, 72 h, read-out: IZ
Outline: (§3)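 Fungi grown on potato dextrose agar for 7 days at 28 °C. Conidia suspended to about 10⁶/mL in 0.05% Tween 80 in sterile water. 1 mL suspension added to 15 mL PDA; four impregnated 0.5 cm disks placed after setting. Inhibition zone measured at 72 h; mean ± SE of three independent experiments. Vehicle disks as negative control; benomyl dose set per fungal species.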

[18] = test system: Phytophthora citrophthora; experiment: Fungicidal activity against Phytophthora citrophthora CECT 2353 at 1.5 ug/disk after 72 hrs by paper disk-agar diffusion method; format: functional; details: CECT 2353, 72 h, read-out: IZ; outline: as §3
[19] = test system: Aspergillus parasiticus; experiment: Fungicidal activity against Aspergillus parasiticus CECT 2681 at 1 ug/disk after 72 hrs by paper disk-agar diffusion method; format: functional; details: CECT 2681, 72 h, read-out: IZ; outline: as §3
[20] = test system: Fusarium culmorum; experiment: Fungicidal activity against Fusarium culmorum CCM 172 at 10 ug/disk after 72 hrs by paper disk-agar diffusion method; format: functional; details: CCM 172, 72 h, read-out: IZ; outline: as §3
[21] = test system: Enterococcus faecalis; experiment: Bactericidal activity against Enterococcus faecalis CECT 481 at 0.2 mg/disk after 24 hrs by paper disk-agar diffusion method relative to control; format: functional
[22] = test system: Pectobacterium carotovorum; experiment: Bactericidal activity against Erwinia carotovora CECT 225 at 0.2 mg/disk after 24 hrs by paper disk-agar diffusion method relative to control; format: functional
[23] = test system: Salmonella typhi; experiment: Bactericidal activity against Salmonella typhi CECT 409 at 0.2 mg/disk after 24 hrs by paper disk-agar diffusion method relative to control; format: functional, Salmonella enterica subsp. enterica serovar Typhi

Compound | inhibition zone (IZ) [1] [mm] | inhibition zone (IZ) [2] [mm] | inhibition zone (IZ) [4] [mm] | inhibition zone (IZ) [5] [mm] | inhibition zone (IZ) [6] [mm] | inhibition zone (IZ) [7] [mm] | inhibition zone (IZ) [8] [mm] | inhibition zone (IZ) [9] [mm] | inhibition zone (IZ) [10] [mm] | inhibition zone (IZ) [11] [mm] | inhibition zone (IZ) [12] [mm] | inhibition zone (IZ) [14] [mm] | Activity [15] [%] | Activity [23] [%] | further results
COc1cc2c(cc1OC)C(CCCCCOC(=O)CCc1ccc(F)cc1)N(C)CC2 (centres undefined) | 0 | 10.33 | 8.83 | 11.33 | 9.33 | 6 | 11.83 | 8.33 | 11.67 | 7.67 | 9.17 | 8.33 |  |  | Activity [3]: 46%; Activity [13]: 49%
COc1ccc(NC(=O)OCCCCCC2c3cc(OC)c(OC)cc3CCN2C)cc1 (centres undefined) | 0 | 13.67 | 13.33 | 10.33 | 14.67 | 0 | 11.67 | 6.17 | 9.67 | 0 | 11.33 | 6.67 | 52 |  | Activity [16]: 51%
CCCCNC(=O)n1c(NC(=O)OC)nc2ccccc21 [BENOMYL] |  |  |  |  |  |  |  |  |  |  |  | 0 |  |  | zone of inhibition at 1 µg/disc [17]: 22 mm; zone of inhibition at 1.5 µg/disc [18]: 24.5 mm; zone of inhibition at 1 µg/disc [19]: 18 mm; zone of inhibition at 10 µg/disc [20]: 18 mm
COc1cc2c(cc1OC)C(CCCCCOC(=O)Nc1ccc(F)cc1)N(C)CC2 (centres undefined) |  | 14 | 12 | 14.33 | 20 |  | 12.33 |  | 22.33 |  | 14.67 |  |  |  | Activity [21]: 64%; Activity [22]: 64%
COc1cc2c(cc1OC)C(CCCCCOC(=O)Nc1ccccc1)N(C)CC2 (centres undefined) | 0 | 15 | 12.33 | 12.67 | 14.17 | 0 | 15.17 | 5.75 | 10.67 | 7 | 12 | 6.25 |  |  | Activity [3]: 59%
COc1cc2c(cc1OC)C(CCCCCOC(=O)c1ccc(F)cc1)N(C)CC2 (centres undefined) | 0 | 13.67 | 13.67 | 13 | 13.67 | 0 | 14 | 7 | 13.5 | 8 | 14.83 | 7 |  | 61 | 
COc1cc2c(cc1OC)C(CCCCCOC(=O)NCCc1ccc(F)cc1)N(C)CC2 (centres undefined) | 0 | 15.33 | 16 | 11.33 | 15 | 0 | 11.33 | 0 | 11.67 | 0 | 14.83 | 7.67 | 62 | 61 | 
COc1cc2c(cc1OC)C(CCCCCOC(=O)NCCc1ccc(Cl)cc1)N(C)CC2 (centres undefined) | 0 | 16.33 | 17.67 | 14.67 | 17 | 6.25 | 12.33 | 7 | 18.33 | 15 |  | 10 | 75 | 75 | 
COc1cc2c(cc1OC)C(CCCCCO)N(C)CC2 (centres undefined) |  | 10.67 | 11.33 | 0 | 10.33 |  | 16 |  | 8 |  | 12.33 |  |  |  | Activity [3]: 62%
COc1ccc(CCC(=O)OCCCCCC2c3cc(OC)c(OC)cc3CCN2C)cc1 (centres undefined) | 0 | 7.83 | 7.33 | 8.5 | 7 | 0 | 7 | 6 | 11.33 | 6.5 | 8 | 5.75 |  |  | 
COc1cc2c(cc1OC)C(CCCCCOC(=O)Nc1ccc(Cl)cc1)N(C)CC2 (centres undefined) | 0 | 17.33 | 17.33 | 14.33 | 18 | 0 | 13.17 | 8.67 | 12.5 | 7.33 | 16.33 | 10.33 | 68 | 67 | 
